# pEC50, pIC50: −log10 of the molar value.
# Legend:
# [1] = target: T1, Protein farnesyltransferase (Homo sapiens, UniProt P49354+P49356); assay: Displacement of radiolabeled FTI from Farnesyltransferase in cultured Ha-ras transformed RAT1 cells.; type: cell-based
# [2] = target: T2, Geranylgeranyl transferase type I (Homo sapiens, UniProt P49354+P53609); assay: Inhibition of human Geranylgeranyl transferase type I incorporation of [3H]GGPP into biotinylated peptide corresponding to the C-terminus of human Ki-Ras.; type: protein-complex assay
# Method in brief: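 Human GGPTase-I with [3H]GGPP and a biotinylated peptide matching the human Ki-Ras C-terminus. Enzyme and inhibitor are preincubated for 30 min with 5 mM ATP. The IC50 is the concentration that halves incorporation. A parallel run omits the preincubation.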
# Homo sapiens = organism: Homo sapiens; assay: Slope between log (IC50) versus log [GGPP] in GGTase-I; type: functional
# Method in brief: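 GGPP competition in the human GGPTase-I [3H]GGPP/biotinylated Ki-Ras peptide assay. IC50s are measured at various GGPP concentrations with 5 mM ATP.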
# PSN1 [3] = assay: Effective dose required for half-maximal inhibition of prenylation in PSN-1 cells (Ki-Ras); type: functional, cell-based; conditions: Homo sapiens
# Method in brief: (§1)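 PSN-1 cells are treated with compound. Prenylation of HDJ2, Rap1a and Ki-Ras is scored by scanning immunoblots of whole-cell extracts, and EC50 is the dose giving half-maximal inhibition of prenylation. The ratio is Ki-Ras EC50 over HDJ2 EC50. In one arm a selective GGTI is added at 1 μM.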
# PSN1 [4] = assay: Effective dose required for half-maximal inhibition of farnesylated protein (HDJ2) in PSN-1 cells; type: functional, cell-based; conditions: Homo sapiens; method in brief: as §1
# PSN1 [5] = assay: Effective dose required for half-maximal inhibition of geranylgeranylated protein (Rap1a) in PSN-1 cells; type: functional, cell-based; conditions: Homo sapiens; method in brief: as §1
# [6] = target: T1, Protein farnesyltransferase; assay: Inhibition of human Farnesyltransferase -catalyzed incorporation of [3H]FPP into recombinant Ras-CVIM.; type: protein-complex assay
# Method in brief: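 Human FPTase with [3H]FPP and recombinant Ras-CVIM as the protein substrate. The IC50 is the concentration that halves [3H]farnesyl incorporation into Ras-CVIM.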
# [7] = target: T2, Geranylgeranyl transferase type I; assay: Minimum inhibitory concentration required to inhibit Rap1a processing in PSN-1 cells.; type: functional, cell-based
# PSN1 [8] = assay: Ratio of effective concentration required for protein processing of Ki-Ras to that of HDJ2 in PSN-1 cells; type: functional, Homo sapiens; method in brief: as §1
SMILES,pIC50 [1],pIC50 [2],Slope (Homo sapiens),pEC50 (PSN1 [3]),pEC50 (PSN1 [4]),pEC50 (PSN1 [5]),pIC50 [6],MIC [7],Ratio (PSN1 [8])
Cc1ccc2cc1CN1CCN(CC1=O)Cc1cncn1Cc1ccc(C#N)c(c1)O2,9.48,6.30,,,,,,,
N#Cc1ccc(Cn2cncc2CN2CCN(c3cccc(Cl)c3)C(=O)C2)cc1 [L-778123 FREE BASE],,,1.42,5.20,7.04,5.17,,,
N#Cc1ccc2cc1Oc1ccc(CCC3CCCCC3)c(c1)CN1CCN(CC1=O)Cc1cncn1C2,8.24,8.77,-0.25,5.97,7.92,6.85,8.80,0.03 µM,89
CCc1ccc2cc1CN1CCN(CC1=O)Cc1cncn1Cc1ccc(C#N)c(c1)O2,8.92,6.91,-0.16,,,,9.18,1 µM,
N#Cc1ccc2cc1Oc1cccc(c1)CN1CCN(CC1=O)Cc1cncn1C2,8.48,5.42,0.08,,,,8.66,30 µM,
N#Cc1ccc2cc1Oc1ccc(Cl)c(c1)CN1CCN(CC1=O)Cc1cncn1C2,9.52,6.35,,,,,> 9.00,,
N#Cc1ccc2cc1Oc1ccc(CC(O)CO)c(c1)CN1CCN(CC1=O)Cc1cncn1C2 (stereo not drawn),7.40,5.98,,,,,8.17,,
N#Cc1ccc2cc1Oc1ccc3cccc(c3c1)N1CCN(CC1=O)Cc1cncn1C2,9.54,6.52,-0.44,< 5.00,8.70,< 5.00,,10 µM,>5000
CC1(C)OCC(Cc2ccc3cc2CN2CCN(CC2=O)Cc2cncn2Cc2ccc(C#N)c(c2)O3)O1 (stereo not drawn),9.07,7.34,0.25,5.82,8.00,6.16,9.30,< 0.3 µM,150
N#Cc1ccc2cc1Oc1ccc(CC3CC3)c(c1)CN1CCN(CC1=O)Cc1cncn1C2,8.66,6.62,,,,,9.18,10 µM,
CC(C)(C)C#Cc1ccc2cc1CN1CCN(CC1=O)Cc1cncn1Cc1ccc(C#N)c(c1)O2,8.00,7.26,0.32,,,,7.42,1 µM,
CC(C)(C)CCc1ccc2cc1CN1CCN(CC1=O)Cc1cncn1Cc1ccc(C#N)c(c1)O2,7.55,8.68,0.48,,,,7.72,0.1 µM,
C#Cc1ccc2cc1CN1CCN(CC1=O)Cc1cncn1Cc1ccc(C#N)c(c1)O2,8.85,6.67,,,,,9.30,3 µM,
C=CCc1ccc2cc1CN1CCN(CC1=O)Cc1cncn1Cc1ccc(C#N)c(c1)O2,9.23,6.97,,,,,10.00,1 µM,
CCCc1ccc2cc1CN1CCN(CC1=O)Cc1cncn1Cc1ccc(C#N)c(c1)O2,9.36,7.01,-0.12,,,,9.51,1 µM,
N#Cc1ccc2cc1Oc1ccc(C#Cc3ccccc3)c(c1)CN1CCN(CC1=O)Cc1cncn1C2,,6.27,,,,,6.19,,
N#Cc1ccc2cc1Oc1ccc(F)c(c1)CN1CCN(CC1=O)Cc1cncn1C2,9.00,5.56,,,,,> 9.00,,
COC(=O)c1ccc2cc1CN1CCN(CC1=O)Cc1cncn1Cc1ccc(C#N)c(c1)O2,7.70,6.38,,,,,7.62,3 µM,
N#Cc1ccc2cc1Oc1ccc(C#CC3CCCCC3)c(c1)CN1CCN(CC1=O)Cc1cncn1C2,6.77,8.62,0.68,,,,6.44,0.3 µM,
N#Cc1ccc2cc1Oc1ccc(C(=O)NC3C4CC5CC(C4)CC3C5)c(c1)CN1CCN(CC1=O)Cc1cncn1C2 (stereo not drawn),7.52,7.37,0.28,,,,7.70,0.1 µM,
N#Cc1ccc2cc1Oc1ccc(Br)c(c1)CN1CCN(CC1=O)Cc1cncn1C2,8.96,7.00,,,,,9.35,10 µM,

# From ChEMBL document CHEMBL1148268, “Macrocyclic piperazinones as potent dual inhibitors of farnesyltransferase and geranylgeranyltransferase-I” (Bioorg Med Chem Lett, 2004)
